This is a sample that favours compounds with a hit; in the whole collection about 1.8% have one here.
iPSC survival up – enhancers of single-cell hiPSC survival, primary screen, ATPlite luminescence | 100% = ROCK inhibitor wells, 0% = DMSO | hit rate 0.044% among 360,000 | survival enhancement, % at 20 µM; in the data active = survival enhancement above about 18%;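 also: cells exposed to compounds for 16 hours before the ATP read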
FLuc inhib CS – firefly luciferase enzyme inhibitors, primary screen, artefact control for luciferase-based inhibitor screens, biochemical, luminescence, ATPLite. Luciferin 4-monooxygenase (Photinus pyralis), P08659. 10 min. inhibition, % at 10 µM. hit rate 1.5% among 200,000;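 active = inhibition above about 50% when tested at 10 µM, limit read from the data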
Target sequence (P08659 whole entry, looked up): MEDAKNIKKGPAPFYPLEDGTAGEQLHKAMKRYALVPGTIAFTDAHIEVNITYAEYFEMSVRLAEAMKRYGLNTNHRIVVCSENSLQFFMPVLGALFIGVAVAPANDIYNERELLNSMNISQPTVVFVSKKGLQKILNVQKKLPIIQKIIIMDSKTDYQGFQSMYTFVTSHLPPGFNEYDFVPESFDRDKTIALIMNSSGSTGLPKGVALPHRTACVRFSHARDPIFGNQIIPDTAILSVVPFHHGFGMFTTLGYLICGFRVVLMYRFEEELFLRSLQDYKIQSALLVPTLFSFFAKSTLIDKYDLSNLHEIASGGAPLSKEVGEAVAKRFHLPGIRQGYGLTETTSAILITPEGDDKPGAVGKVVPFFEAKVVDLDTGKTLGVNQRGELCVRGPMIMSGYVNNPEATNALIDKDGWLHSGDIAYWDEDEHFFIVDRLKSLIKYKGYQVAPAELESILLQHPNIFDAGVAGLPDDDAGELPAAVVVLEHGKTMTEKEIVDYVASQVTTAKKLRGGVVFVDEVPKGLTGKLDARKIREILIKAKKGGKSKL
PPC-1+TRAIL kill – compounds killing PPC-1 cancer cells with TRAIL present, primary screen, TRAIL potentiator project, ATPLite luminescence, uHTS; hit rate 0.41% among 220,000; cell killing (% activity), % at 4 µM or 5 µM; PPC-1 cells + TRAIL, ATPLite viability luminescence;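 active = cell killing above 50% in the first pass at 4 µM, then a duplicate retest at 5 µM averaging 50% or more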;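 also: plate controls were cells with TRAIL plus DMSO for no effect and medium-only wells lacking cells for full effect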
C8 TRAIL sens – viability loss with TRAIL in NB7+C8 cells, primary screen, TRAIL sensitizer project, cell-based, ATPlite luminescence. inhibition (viability loss, TRAIL sensitization), % at 10 µM. hit rate 1% among 360,000;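 active = compounds causing at least 50% loss of cell viability in the single-dose screen, relative to plate controls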
beta cell repl – inducers of MIN6 beta-cell proliferation, primary screen, ATP luminescence, uHTS. MIN6 cells proliferation, ATPlite luminescence, 48 h; cells starved in 0.2% serum; 100% = growth in 10% serum. proliferation, % at 10 µM. hit rate 0.29% among 330,000;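 active = compounds whose signal lies at least 3.5 SD above the mean of all wells on their plate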;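 also: 0% = DMSO-treated cells in low-serum medium and 100% = 10% serum control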
FLuc act counter – FLuc activators, initial screening, artefact control for FLuc-dependent activation tests, biochemical, ATPlite luminescence | AID 1027, 2008 | Luciferin 4-monooxygenase (Photinus pyralis), P08659 | activation factor at 10 µM | 200,000 tested, under 10 active | ATPlite luciferase biochemical, 10 min; 0 = ATP-free wells, 1 = DMSO control;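 active = luciferase activation factor, scaled between plate controls, of at least 2 with compound at 10 µM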
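System: Luciferase/luciferin detection reagent, cell-free biochemical luciferase assay | Medium: PBS buffer for ATP | Dosing: Test compounds dosed from 2 mM stocks in 100% DMSO | Timing: 10 min at ambient temperature | Signal: Luminescence measurement of luciferase light output | Evaluation: Luciferase activation, seen as luminescence increase over controls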
An asterisk follows results filed as active; . = no result shown.

SMILES | iPSC survival up | FLuc inhib CS | PPC-1+TRAIL kill | C8 TRAIL sens | beta cell repl | FLuc act counter
COc1ccc(-c2cnnc(N/N=C/c3ccc(C)o3)n2)cc1 | -1 | 4 | -5 | -17 | 1 | 1
O=C(Nc1ccc2nc(-c3cccs3)[nH]c2c1)c1cccs1 | -5 | 61* | 41 | 42 | -3 | 0.4
Cc1ccc(Cl)cc1NC(=O)N[C@@H](CC(C)C)C(=O)O | -1 | . | -5 | -15 | -1 | .
CC1=C(C(=O)Nc2ccccc2)C(c2ccc(C)cc2)N=C(Nc2nc3ccccc3o2)N1 (centres undefined) | -1 | -7 | 8 | 50* | -6 | 1.1
O=C(CCl)Nc1ccccc1C(=O)Nc1ccc2c(c1)OCO2 | -1 | . | 44 | 50* | -7 | .
CC(C)(C)OC(=O)NCCCC[C@H](NC(=O)c1[nH]cnc1C(=O)Nc1ccccc1)C(=O)OC(C)(C)C | -2 | . | 3 | 59* | -8 | .
Clc1ccc(CN2CCc3c([nH]c4ccccc34)C2)cc1Cl | -1 | . | . | 54* | -5 | .
C/C(=N\Nc1nc(C)cc(C)n1)c1ccc(N2CCOCC2)cc1 | 2 | 1 | 15 | 2 | -6 | 1
CCCCN1C(=O)C(O)(c2ccccc2)c2cc(Br)ccc21 (centres undefined) | -1 | . | . | -6 | 2 | .
N/C(=N\OC(=O)c1ccccc1Cl)c1cccnc1 | 1 | 83* | 29 | 69* | -3 | 0.2
Cc1ccc(/C=C2\C(=O)ON=C2c2ccccc2)o1 | 0 | 60* | 11 | -8 | -2 | 0.4
CCn1nccc1NC(=O)c1csc([C@H]2C[C@H](O)[C@@H](CO)O2)n1 | 0 | . | . | -6 | . | .
CC(=O)c1sc2nc(C)cc(C)c2c1N | -3 | -2 | -7 | -1 | 1 | 1
O=C(CCl)Nc1cccc(-c2cnc3ccccc3n2)c1 | -3 | 12 | 13 | 94* | -3 | 0.9
N/C(=N\OC(=O)c1ccc2c(c1)OCO2)c1ccc([N+](=O)[O-])cc1 | 0 | 15 | 20 | 15 | -3 | 0.9
Fc1cccc2sc(Nc3nnc(-c4ccco4)o3)nc12 | 1 | 68* | 22 | 41 | -6 | 0.3
COc1ccc2oc(=O)c(-c3nnc(NCc4ccco4)s3)cc2c1 | 1 | 1 | 5 | 12 | -5 | 1
NC(=O)C1CCN(C(=O)c2cc(Cl)c3c(c2)OCCO3)CC1 | -1 | . | . | 12 | 0 | .
Cc1nn2cc(-c3ccccc3)nc2s1 | -3 | 47 | 21 | 28 | -3 | 0.5
Cc1ccc2c(C)c(C(=O)N3CCN(c4ncccn4)CC3)oc2c1C | 0 | . | . | -17 | 6 | .
O=C1CCC(=O)N1c1ccc(CSc2nc3ccccc3[nH]2)cc1 | -1 | 16 | 12 | 11 | 0 | 0.8
CCCCNc1nc(=S)[nH]c2cc(OC)c(OC)cc12 | -3 | -7 | 6 | -4 | -1 | 1.1
Nc1nc(F)nc2c1ncn2[C@@H]1O[C@H](CO)[C@@H](O)[C@H]1O | -1 | . | . | 57* | -8 | .
Cc1csc(=O)n1CCC(=O)OCC(=O)NCc1ccc(F)cc1 | 0 | . | . | -10 | 3 | .
CC(=O)c1ccc(NC(=O)c2ccn[nH]2)cc1 | -3 | 60* | 27 | 48 | -4 | 0.4
SMILES | iPSC survival up | FLuc inhib CS | PPC-1+TRAIL kill | C8 TRAIL sens | beta cell repl | FLuc act counter
Cc1ccc(C(=O)Nc2ccc(Cl)cc2C(F)(F)F)c(Cl)c1 | 0 | 26 | 7 | 14 | 0 | 0.7
N/C(=N\OC(=O)CCCc1ccccc1)c1cccnc1 | -1 | 50* | -3 | -11 | 0 | 0.5
CC1CCN(S(=O)(=O)c2ccc(C(=O)OC(C)C(=O)N(C)C3CCCCC3)cc2)CC1 (centres undefined) | 0 | . | . | 24 | -3 | .
CCOC(=O)NC(=O)CSc1nc(C)cc(C)c1C#N | -4 | 36 | 37 | 72* | -5 | 0.6
c1ccc(-c2noc(-c3cccc4ccccc34)n2)nc1 | -4 | 77* | -22 | 53* | -3 | 0.2
COc1ccc2c(c1OC)C(=O)N(c1ccc(C)cc1)C2 | -1 | . | 37 | 46 | -2 | .
CCOC(=O)C1CCN(C(=O)CNC(=O)c2nn(-c3ccc(OC)cc3)c(=O)c3ccccc23)CC1 | -1 | . | . | 39 | 0 | .
O=C(Nc1cccnc1)C1CC(c2ccc(Cl)c(Cl)c2)=NO1 (centres undefined) | 2 | -7 | 10 | -23 | -3 | 1.1
COc1ccc(-c2cnnc(N/N=C/c3ccc(O)cc3)n2)cc1 | -4 | 73* | 41 | 11 | -4 | 0.3
CC(=O)[C@@]1(O)Cc2c(O)c3c(c(O)c2[C@H](O[C@H]2C[C@H](N)[C@H](O)[C@H](C)O2)C1)C(=O)c1ccccc1C3=O | -6 | . | . | 82* | . | .
Cc1[nH]n(-c2ccccc2)c(=O)c1/C=N\NC(=O)C1COc2ccccc2O1 (centres undefined) | -2 | 93* | 72* | 85* | -5 | 0.1
CN(C)CCCN(C(=O)c1ccc(S(=O)(=O)N(C)C2CCCCC2)cc1)c1nc2ccc(Br)cc2s1 | 0 | . | . | 58* | -7 | .
COc1ccc(/C(N)=N/OC(=O)c2ccc3ccccc3c2)cc1OC | -4 | . | . | 96* | . | .
CCNC(=O)C1(C)CCCN1C(=O)c1c(F)cccc1F (centres undefined) | 0 | . | . | -10 | . | .
Cc1c(NC(=O)CSc2nnc(C(C)N(C)C)n2-c2ccccc2)c(=O)n(-c2ccccc2)n1C (centres undefined) | -2 | . | . | 2 | . | .
COc1cc2c(cc1OC)/C(=C/C(=O)c1ccccc1)NCC2 | 0 | . | . | -1 | -3 | .
O=C1C(=O)c2c(ccc3ccccc23)-c2ccccc21 | -2 | . | . | 67* | . | .
CCOC(=O)c1csc(NC(=O)c2cc(=O)c3ccccc3o2)n1 | 6 | 17 | 8 | 1 | -2 | 0.8
Cc1[nH]n(-c2ccccc2)c(=O)c1/C=N/NC(=O)c1cccc([N+](=O)[O-])c1 | 0 | 49 | 7 | 54* | -6 | 0.5
CC(=O)N1CCN(c2ccc(NC(=O)c3ccc([N+](=O)[O-])o3)cc2Cl)CC1 | 1 | . | . | 30 | -4 | .
COc1ccccc1/C=C/C(=O)NC(=S)Nc1ccccn1 | 0 | . | . | 9 | -3 | .
O=c1c2ccccc2cnn1CCOc1ccccc1 | -2 | 83* | 43 | 38 | -5 | 0.2
COc1ccc2cc(/C=N/NC(=O)c3ccc(CN(c4cccc(Cl)c4Cl)S(C)(=O)=O)cc3)c(Cl)nc2c1 | 0 | -4 | 51* | 11 | 0 | 1

Assay outcomes from PubChem.
